# Results from the RNAGym collection of RNA variant scans (doi:10.1126/science.aae0568).
# Variants at the floor of the assay were thinned out.
# B1: tRNA (parent)
# chain: GUUCCGUUGGCGUAAUGGUAACGCGUCUCCCUCCUAAGGAGAAGACUGCGGGUUCGAGUCCCGUACGGAACG
# Variants of: B1
# Experiment: yeast fitness relative to wild type (ratio to wild type); higher = fitter; tRNA-Arg(CCU), competitive growth, 37 C, YPD
# Outline: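 A pool of Saccharomyces cerevisiae strains, each with a tRNA-Arg(CCU) gene variant at the native genomic locus, was competed in YPD at 37°C for 24 hours across six parallel replicates. The variants had been chemically synthesised at a 3% per-site mutation rate over 69 sites, and gene amplicons before and after competition were read by 100-nucleotide paired-end sequencing. Darwinian fitness relative to wild type rested on changes in genotype frequencies. Genotypes required ≥ 100 starting reads, and estimates < 0.5 were set to 0.5.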
row,Variant,yeast fitness
1,C11U A15G G23A C60A C61U G63C C66U,≤ 0.5
2,C11U U35C,0.7
3,C5G G44C C62U C66U A69C,0.515
4,U2C C24G C34U C49A,≤ 0.5
5,C4U C46A,0.841
6,G10A A20G,0.649
7,C46A C60G C62U A69C,≤ 0.5
8,C22G C55G,0.585
9,C27G C31A G58C,≤ 0.5
10,C5U G9C A15C G38C C49G G68C,≤ 0.5
11,A37C G38A C55A A65C,≤ 0.5
12,C31G G38A G63U,≤ 0.5
13,U19C A42C,1.06
14,C4G A20G A70C,0.758
15,U7C U32C,0.776
16,A36U G56A A69U,≤ 0.5
17,U32A C66U,0.834
18,G10C A21G C22U C46U G56C,0.58
19,C27A C34A G67U A69C,≤ 0.5
20,G17A U19C C34A A40G C66U,≤ 0.5
21,G9C U16A C29A G58C A69U,0.645
22,G17C C30G C60G,0.904
23,A21C C27U G63A A65G,0.505
24,G25A C62U,0.931

row,Variant,yeast fitness
1,U19A C29G A69C,0.547
2,U35A A65U,0.757
3,A40U A42C G44A G51A,≤ 0.5
4,C33A G39C,0.677
5,A14C C30A C33G C46U,≤ 0.5
6,G9C C34G C61U,0.553
7,A15C C24U G44A C55G,≤ 0.5
8,U7G C27G U28G G67A,0.547
9,C11U C29G A37C A42U A57G,≤ 0.5
10,C5A C31G A42G,≤ 0.5
11,C30G A69U,0.669
12,U2G A14G,0.713
13,U8A U64G,0.554
14,C4G C24U U47C,0.673
15,C4A A14U C34U U54C,≤ 0.5
16,G12A U19G U35C A40U G52C U64C,≤ 0.5
17,G23A C30A G51A,0.562
18,G25C U26G C46G C61A A70U,≤ 0.5
19,U16G C29G C62U,≤ 0.5
20,C4U A36U G52A,≤ 0.5
21,U13G A20G U28A A70U,0.873
22,C24G C31G G68A A70U,≤ 0.5
23,A45G C61A A70G,0.55
24,C22A A43U G68A,≤ 0.5

row,Variant,yeast fitness
1,U8C C31A G52C A65U,≤ 0.5
2,U3A C55U G68C,0.573
3,U19C C30G C33G U53A,≤ 0.5
4,A14C C49G A69C,≤ 0.5
5,U28C C55A,0.564
6,U26C C33U,0.676
7,U2C A40C C66U,0.524
8,A14U A36G A40G A65U,≤ 0.5
9,C4A A20G G44C A45G C55U,≤ 0.5
10,U3G C31A A45C,≤ 0.5
11,C5G A37C G51A U53C C62A,≤ 0.5
12,U3A A40G A57C A69C,≤ 0.5
13,C30A G38A G44A,≤ 0.5
14,C34G G48C C62U C66G,≤ 0.5
15,U7G U59C,0.871
16,G6C C31U,0.93
17,U7C G50C A70G,≤ 0.5
18,G6A U13A G17A G23C A45G,0.602
19,U7C G41A A42C G50C C66U,0.548
20,C24A C29G U35A A57U,0.515
21,C11G A37U C55U A57C,≤ 0.5
22,C5A G25A G58C C66U,≤ 0.5
23,C4G U28C A69U,0.568
24,G23C C34U A36U,≤ 0.5

row,Variant,yeast fitness
1,C34G G38C A40U G48C C49G,≤ 0.5
2,C5G U13G G18C A21C C60G A65U C66U,≤ 0.5
3,G18C G44C,0.637
4,A43G G52C U53C G63C,0.604
5,G6C A36U,0.653
6,A14G A21G C27U A45C G48C,≤ 0.5
7,G25A G41C C66U,0.755
8,G17C A20C G39A,0.528
9,U19C A20U G56C A57U,0.562
10,C31A G38A C46U,≤ 0.5
11,C49A U64C,0.86
12,U16C G48A,0.996
13,C11G U16A G48C A57U,≤ 0.5
14,C11U C29G C31U,0.531
15,C5G G23A A45U G52C,0.626
16,U8C G23C C29G A43U G50A A65C,≤ 0.5
17,U8C C29A C34G A36G A40C U47A C62G G68A,0.537
18,C5G G17C G25A A40C G68A,≤ 0.5
19,C5U A14C C31G A43U C60G,≤ 0.5
20,U2A C5G C11G A14U A15U U16C C29U,≤ 0.5
21,A40C G50A C62U,0.543
22,C4U A42U C49G,0.543
23,U32C C49U,0.971
24,A37G G44C A57U G67U A69C,≤ 0.5

row,Variant,yeast fitness
1,A14G A15U C61U,≤ 0.5
2,C11A C49A C61G,0.53
3,A36G A45U A65U,0.572
4,G18C G52C,0.819
5,G6C U7G U19A C27G G67U,≤ 0.5
6,U2A G10C C27A A37U C49A G56A,≤ 0.5
7,U19A U28G A40C A42G A69C,0.561
8,C5U C22U A37U,0.535
9,G38C A57C,0.535
10,U28G C31U G68A,≤ 0.5
11,U3A C4U U13A A36U C62A C66U,≤ 0.5
12,G12A C29G C34U A36C C61A,0.553
13,U2C A40G C61A,≤ 0.5
14,C22A C33A A36U G48A C62G,0.524
15,C4G A37U G51A G52C U59C,≤ 0.5
16,C22A G23A C33U A42U,≤ 0.5
17,A15U C49U G56A C61G,≤ 0.5
18,G17A A65G,0.884
19,U3A A37C A45C,0.6
20,G38A C62A C66G,0.804
21,U13C C62U,1.01
22,G9C U32A G58C,0.583
23,G10A A14U C30U A37C U53A,≤ 0.5
24,C33A G38C A43G U53C,0.547

row,Variant,yeast fitness
1,C11U G17A C49U,0.596
2,C4G U7G G12C A20U C49U U54A C55U A70C,≤ 0.5
3,A20U U28C C49U,0.61
4,G23C C31G A40U G51A A57C,≤ 0.5
5,U2A G6C C33U A40G,0.547
6,A42C A43C C49U A70C,0.585
7,U13A A20G C24U U35C G58C,0.632
8,C24G C60G A70G,≤ 0.5
9,A45C G50A C60G A65G,≤ 0.5
10,A37C C55A,0.599
11,C49U U53A C66U A70U,≤ 0.5
12,C5U G9C A36U C60G,≤ 0.5
13,C11G C22U G63C,≤ 0.5
14,G50A A70U,0.805
15,G39C C46U C62U C66G,≤ 0.5
16,C5A C24U U35C C61A,≤ 0.5
17,A14U G18C A36G,≤ 0.5
18,C5G U8C A15G G18C,≤ 0.5
19,U19A G68C,0.709
20,C49G C66G,0.647
21,C11G C24G G52C C55G,0.813
22,A14U A20U,0.588
23,U13A U28C C60G C66G,0.6
24,A21U U35A A65C,≤ 0.5

row,Variant,yeast fitness
1,G6C C11A C34G,≤ 0.5
2,A37G G41C A43U C66U A69C,≤ 0.5
3,G17A C22A A45U C66U,≤ 0.5
4,A14G G18A A21U U26C G48A,≤ 0.5
5,G10A C24A G56C,≤ 0.5
6,G6C C31G C46A G63C A65U,≤ 0.5
7,C11U U19G C27U G48A C66U,≤ 0.5
8,A14U U47G A65U,≤ 0.5
9,A14U U19A G23C C29A C66A,0.549
10,C4G A20U A43C G50A,≤ 0.5
11,C5G U13A C22G C27U C29G A40U U54C C61G,≤ 0.5
12,U13A A65G,1.04
13,U16A G67C,0.769
14,A15C U35C A37U C66U,≤ 0.5
15,U26C U35A U47A U54A,≤ 0.5
16,U26G C31U C62U,0.695
17,G9A A43C A57C,0.569
18,C55U,0.721
19,U28C C34A C49G G51C,≤ 0.5
20,C33U A37C,0.556
21,C4A C24A A42G U59A,≤ 0.5
22,A20C U59A,0.697
23,C11G G56A C62U,≤ 0.5
